Source: article PMC10928850 (RSC Advances, 2024)
In brackets after ≈: the same amount, converted by molar mass.

Legend:
[1] = Total antioxidant capacity; details: mean ± SE, three replicates
Iron reducing power = details: mean ± SE, three replicates
How it was run: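 Reducing power was measured by the Oyaizu method and expressed in μg mL−1, with ascorbic acid as the standard.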

[2] = DPPH radical scavenging activity; details: mean ± SE, three replicates
[3] = ABTS radical scavenging assay; details: at equal concentrations; mean ± SE, three replicates
β-glucosidase = test: β-Glucosidase enzyme inhibition; assay type: biochemical; details: mean ± SE, three replicates; for β-Glucosidase Inhibition (%): at the same concentration
[4] = target: acetylcholinesterase (AChE) (Homo sapiens, UniProt P22303); test: Acetylcholinesterase inhibition, Ellman's method; assay type: biochemical; details: for AChE Inhibition (%): at the same concentration, mean ± SE, three replicates
Chain of acetylcholinesterase (AChE) (P22303 32-614, species assumed): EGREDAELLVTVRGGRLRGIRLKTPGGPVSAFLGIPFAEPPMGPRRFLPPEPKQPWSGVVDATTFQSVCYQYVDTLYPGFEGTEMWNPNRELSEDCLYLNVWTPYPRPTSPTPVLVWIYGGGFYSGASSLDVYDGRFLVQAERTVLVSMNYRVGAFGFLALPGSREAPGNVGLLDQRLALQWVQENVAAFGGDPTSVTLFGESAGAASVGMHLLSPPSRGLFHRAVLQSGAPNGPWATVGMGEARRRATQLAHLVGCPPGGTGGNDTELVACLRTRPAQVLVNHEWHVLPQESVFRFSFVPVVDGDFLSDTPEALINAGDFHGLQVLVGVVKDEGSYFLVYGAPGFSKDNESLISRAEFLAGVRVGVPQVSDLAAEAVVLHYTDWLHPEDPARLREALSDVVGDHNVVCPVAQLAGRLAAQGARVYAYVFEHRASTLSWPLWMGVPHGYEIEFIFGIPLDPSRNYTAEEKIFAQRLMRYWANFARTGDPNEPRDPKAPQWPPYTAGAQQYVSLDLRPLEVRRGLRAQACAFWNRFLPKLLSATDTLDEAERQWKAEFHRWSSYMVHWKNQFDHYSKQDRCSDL

[5] = test system: bovine serum albumin (BSA); test: Anti-arthritic: inhibition of protein denaturation; details: inhibitory effect, at the same concentration; mean ± SE, three replicates
proteinase (trypsin) = test: Anti-arthritic: proteinase inhibitory activity; assay type: biochemical; details: at the same concentration; mean ± SE, three replicates
[6] = test system: human lung (A549) cancer cell line; test: MTT cytotoxicity, lung cancer A549; assay type: cell-based; details: A549, 48 h, read-out: IC50 Lung cancer (A549)
How it was run: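 Human lung A549 cells, run alongside Caco-2 colon cancer and normal WI-38 lung cells, were exposed to test compound. Viability was read by MTT, with optical density at 590. IC50 and percentage growth inhibition were computed with IC50 calculation software.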

[7] = test system: human colon (Caco-2) cancer cell line; test: MTT cytotoxicity, colon cancer Caco-2; assay type: cell-based; details: for IC50: Homo sapiens, Caco-2, 48 h, read-out: IC50 Colon cancer (Caco-2); for Therapeutic index (TI) Colon cancer (Caco-2): IC50 on the normal cells (WI-38)/IC50 on the cancer cells (Caco-2)
[8] = test system: normal lung (WI-38) cell line; test: MTT cytotoxicity, normal lung WI-38; assay type: cell-based; details: Homo sapiens, WI-38, 48 h, read-out: IC50 Normal lung (WI-38)
α-amylase = target: T1, α-amylase (Sus scrofa, UniProt P00690); test: α-Amylase enzyme inhibition; assay type: biochemical; details: at the same concentration; mean ± SE, three replicates
T1 sequence (P00690 16-511): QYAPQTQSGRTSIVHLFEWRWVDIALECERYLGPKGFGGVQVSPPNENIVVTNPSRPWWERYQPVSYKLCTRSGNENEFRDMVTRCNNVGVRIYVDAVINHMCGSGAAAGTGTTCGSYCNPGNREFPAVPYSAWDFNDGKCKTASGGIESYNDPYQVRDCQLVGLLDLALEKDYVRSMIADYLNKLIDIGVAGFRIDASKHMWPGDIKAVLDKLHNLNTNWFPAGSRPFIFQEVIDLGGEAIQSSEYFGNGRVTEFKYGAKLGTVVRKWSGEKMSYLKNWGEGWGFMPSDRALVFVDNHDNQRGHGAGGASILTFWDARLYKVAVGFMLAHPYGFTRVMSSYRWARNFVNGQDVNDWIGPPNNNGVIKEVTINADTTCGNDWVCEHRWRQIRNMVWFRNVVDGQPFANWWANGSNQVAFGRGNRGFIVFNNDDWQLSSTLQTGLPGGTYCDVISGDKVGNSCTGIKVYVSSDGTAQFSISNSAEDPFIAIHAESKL

α-glucosidase = α-glucosidase (Saccharomyces cerevisiae, UniProt P53341); test: α-Glucosidase enzyme inhibition; assay type: biochemical; details: at the same concentration; mean ± SE, three replicates
Chain of α-glucosidase (P53341 whole entry): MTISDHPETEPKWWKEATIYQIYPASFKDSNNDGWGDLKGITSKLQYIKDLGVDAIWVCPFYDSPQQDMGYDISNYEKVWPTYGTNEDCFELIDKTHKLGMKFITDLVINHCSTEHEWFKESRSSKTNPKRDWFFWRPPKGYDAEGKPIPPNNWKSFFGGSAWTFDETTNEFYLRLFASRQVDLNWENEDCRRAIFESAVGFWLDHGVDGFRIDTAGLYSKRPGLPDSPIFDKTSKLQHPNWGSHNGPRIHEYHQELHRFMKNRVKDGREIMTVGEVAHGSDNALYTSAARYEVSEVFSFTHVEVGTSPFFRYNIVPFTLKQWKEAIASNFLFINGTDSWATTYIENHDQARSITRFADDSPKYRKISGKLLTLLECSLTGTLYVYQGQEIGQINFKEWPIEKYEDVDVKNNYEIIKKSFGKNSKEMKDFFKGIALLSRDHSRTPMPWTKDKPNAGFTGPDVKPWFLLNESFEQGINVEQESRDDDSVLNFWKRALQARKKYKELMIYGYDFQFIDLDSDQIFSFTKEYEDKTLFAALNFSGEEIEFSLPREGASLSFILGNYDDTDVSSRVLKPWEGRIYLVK

α-glucosidase enzyme = test: Electrophoretic α-glucosidase pattern; assay type: biochemical; details: enzyme treated at concentration equivalent to IC50

Compound | Antioxidant activity TAC [1] | Antioxidant activity IRP (Iron reducing power) | Scavenging activity DPPH IC50 [2] | Scavenging activity ABTS (%) [3] | β-Glucosidase Inhibition (%) (β-glucosidase) | β-Glucosidase IC50 (β-glucosidase) | IC50 [4] | AChE Inhibition (%) [4] | Anti-arthritic activity: Proteinase denaturation (%) [5] | Anti-arthritic activity: Inhibition of proteinase (%) (proteinase (trypsin)) | IC50 [6] | IC50 [7] | Therapeutic index (TI) Colon cancer (Caco-2) [7] | IC50 [8] | α-Amylase Inhibition (%) (α-amylase) | α-Glucosidase Inhibition (%) (α-glucosidase) | α-glucosidase band (45 KDa) Qty (Band Quantity) (α-glucosidase enzyme)
COc1ccc(Nc2nn3c(-c4ccccc4)ccnc3c2C(=O)Nc2ccccc2)cc1 [12a] | 30.58 ± 0.07 mg gallic acid per g | 17.29 ± 0.04 µg/mL | 19.63 ± 0.04 µg/mL | 25.28 ± 0.06% | 7.67 ± 0.01% | 6470 ± 10 µg/mL | 7.67 mM | 14.92 ± 0.02% | 16.24 ± 0.04% | 14.91 ± 0.03% | 47.8 µg/mL (≈ 110 µM) | 38.1 µg/mL (≈ 87.6 µM) | 3.5 | 134 µg/mL (≈ 308 µM) | – | – | –
COc1ccc(Nc2nn3c(-c4ccccc4)ccnc3c2C(=O)Nc2ccc(Cl)cc2)cc1 [12b] | 31.27 ± 0.07 mg gallic acid per g | 17.97 ± 0.04 µg/mL | 18.33 ± 0.04 µg/mL | 28.23 ± 0.06% | 9.66 ± 0.02% | 5180 ± 10 µg/mL | 6.7 mM | 16.00 ± 0.04% | 17.55 ± 0.04% | 16.25 ± 0.04% | 40.5 µg/mL (≈ 86.3 µM) | 29.8 µg/mL (≈ 63.3 µM) | 10.24 | 305 µg/mL (≈ 649 µM) | – | – | –
C[C@H]1O[C@H](O[C@H]2[C@H](O)[C@@H](O)[C@@H](O[C@H]3[C@H](O)[C@@H](O)C(O)O[C@@H]3CO)O[C@@H]2CO)[C@H](O)[C@@H](O)[C@@H]1N[C@H]1C=C(CO)[C@@H](O)[C@H](O)[C@H]1O (stereo partly shown) [Acarbose] | – | – | – | – | 47.70 ± 0.01% | 1070 ± 10 µg/mL | – | – | – | – | – | – | – | – | 65.95 ± 0.01% | 55.45 ± 0.01% | completely decreasing the protein band
O=C1O[C@H]([C@@H](O)CO)C(O)=C1O [Ascorbic acid, reference compound] | – | – | 4.05 ± 0.01 µg/mL | 39.09 ± 0.09% | – | – | – | – | – | – | – | – | – | – | – | – | –
O=C(O)Cc1ccccc1Nc1c(Cl)cccc1Cl [Diclofenac sodium, reference compound] | – | – | – | – | – | – | – | – | – | 41.88 ± 0.09% | – | – | – | – | – | – | –
COc1cccc2c1C(=O)c1c(O)c3c(c(O)c1C2=O)C[C@@](O)(C(=O)CO)C[C@@H]3O[C@H]1C[C@H](N)[C@H](O)[C@H](C)O1 [Doxorubicin, reference compound] | – | – | – | – | – | – | – | – | – | – | 31.3 µg/mL (≈ 57.6 µM) | 28.4 µg/mL (≈ 52.3 µM) | 2.67 | 76 µg/mL (≈ 140 µM) | – | – | –
